≈ marks a conversion by molar mass, not a printed value. Calls of active or inactive are those of the source. The rule behind the calls is not given here.
system: not listed separately; assay: Half-life in mouse liver microsomes at 1 uM in presence of NADPH by HPLC-ESI-MS/MS analysis; format: ADME, microsome; conditions: not given

In order of rising half-life at 1 µM:
1. C[C@H](CCC(=O)N[C@H](CC(=O)O)Cc1c[nH]c2ccccc12)[C@H]1CC[C@H]2[C@@H]3CC[C@@H]4C[C@H](O)CC[C@]4(C)[C@H]3CC[C@]12C  0.28 h
2. C[C@H](CCC(=O)N[C@H](CC(=O)O)Cc1c[nH]c2ccccc12)[C@H]1CC[C@H]2[C@@H]3CC[C@@H]4C/C(=N/O)CC[C@]4(C)[C@H]3CC[C@]12C  1.01 h
3. C[C@H](CCC(=O)N[C@H](CC(=O)O)Cc1c[nH]c2ccccc12)[C@H]1CC[C@H]2[C@@H]3CC[C@@H]4C[C@H](OC(N)=O)CC[C@]4(C)[C@H]3CC[C@]12C  2.6 h

system: not listed separately; assay: Kinetic solubility in MOPS buffer at pH 7.4 measured after 4 hrs by HPLC-ESI-MS/MS analysis; format: physicochemical; conditions: read-out: Kinetic_solubility
In short: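 DMSO stock (10 mM) diluted into 50 mM MOPS pH 7.4, ionic strength 0.15 M with KCl, final 1% DMSO. Agitated 4 h at 25 ± 3 °C, centrifuged 1,000 g 10 min. Supernatant diluted 1:1 with MeOH containing internal standard, quantified by HPLC-ESI-MS/MS against per-compound MeOH calibration curves.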

In order of rising solubility kinetic at 4 h:
1. C[C@H](CCC(=O)N[C@H](CC(=O)O)Cc1c[nH]c2ccccc12)[C@H]1CC[C@H]2[C@@H]3CC[C@@H]4C[C@H](OC(N)=O)CC[C@]4(C)[C@H]3CC[C@]12C  18.7 µM (≈ 11.6 µg/mL)
2. C[C@H](CCC(=O)N[C@H](CC(=O)O)Cc1c[nH]c2ccccc12)[C@H]1CC[C@H]2[C@@H]3CC[C@@H]4C[C@H](O)CC[C@]4(C)[C@H]3CC[C@]12C  31.8 µM (≈ 18.3 µg/mL)
3. C[C@H](CCC(=O)N[C@H](CC(=O)O)Cc1c[nH]c2ccccc12)[C@H]1CC[C@H]2[C@@H]3CC[C@@H]4C/C(=N/O)CC[C@]4(C)[C@H]3CC[C@]12C  51.9 µM (≈ 30.6 µg/mL)

system: Liver; assay: Drug metabolism in mouse liver microsomes assessed as (S)-3-((S)-4-((5R,8R,9S,10S,13R,14S,17R)-10,13-dimethyl-3-oxohexadecahydro-1H-cyclopenta[a]phenanthren-17-yl)pentanamido)-4-(1H-indol-3-yl)butanoic acid formation by HPLC-ESI-MS/MS analysis; format: ADME, microsome; conditions: not given

With `C[C@H](CCC(=O)N[C@H](CC(=O)O)Cc1c[nH]c2ccccc12)[C@H]1CC[C@H]2[C@@H]3CC[C@@H]4C[C@H](O)CC[C@]4(C)[C@H]3CC[C@]12C` the Drug metabolism was “Metabolite_Detected”.

system: not listed separately; assay: n-Octanol-buffer partition co-efficient, log D of the compound at pH 7.4 incubated overnight by shake-flask method; format: physicochemical; conditions: not given
In short: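 Shake-flask n-octanol/buffer partition at 25 ± 3 °C against 50 mM MOPS pH 7.4, ionic strength 0.15 M with KCl. Pre-saturated phases equilibrated overnight. Each phase diluted in MeOH with internal standard and analysed by HPLC-ESI-MS/MS. Mean of three independent partitions using different octanol/buffer volume ratios.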

In order of rising logD:
1. C[C@H](CCC(=O)N[C@H](CC(=O)O)Cc1c[nH]c2ccccc12)[C@H]1CC[C@H]2[C@@H]3CC[C@@H]4C/C(=N/O)CC[C@]4(C)[C@H]3CC[C@]12C  4.23
2. C[C@H](CCC(=O)N[C@H](CC(=O)O)Cc1c[nH]c2ccccc12)[C@H]1CC[C@H]2[C@@H]3CC[C@@H]4C[C@H](OC(N)=O)CC[C@]4(C)[C@H]3CC[C@]12C  5.01

molecular target: Ephrin type-A receptor 2 (Mus musculus, UniProt Q03145); assay: Displacement of biotinylated ephrin-A1-Fc from recombinant mouse EphA2 receptor preincubated for 1 hr followed by biotinylated ephrin-A1-Fc addition measured after 4 hrs by ELISA method; conditions: not given
Sequence (Q03145 whole entry): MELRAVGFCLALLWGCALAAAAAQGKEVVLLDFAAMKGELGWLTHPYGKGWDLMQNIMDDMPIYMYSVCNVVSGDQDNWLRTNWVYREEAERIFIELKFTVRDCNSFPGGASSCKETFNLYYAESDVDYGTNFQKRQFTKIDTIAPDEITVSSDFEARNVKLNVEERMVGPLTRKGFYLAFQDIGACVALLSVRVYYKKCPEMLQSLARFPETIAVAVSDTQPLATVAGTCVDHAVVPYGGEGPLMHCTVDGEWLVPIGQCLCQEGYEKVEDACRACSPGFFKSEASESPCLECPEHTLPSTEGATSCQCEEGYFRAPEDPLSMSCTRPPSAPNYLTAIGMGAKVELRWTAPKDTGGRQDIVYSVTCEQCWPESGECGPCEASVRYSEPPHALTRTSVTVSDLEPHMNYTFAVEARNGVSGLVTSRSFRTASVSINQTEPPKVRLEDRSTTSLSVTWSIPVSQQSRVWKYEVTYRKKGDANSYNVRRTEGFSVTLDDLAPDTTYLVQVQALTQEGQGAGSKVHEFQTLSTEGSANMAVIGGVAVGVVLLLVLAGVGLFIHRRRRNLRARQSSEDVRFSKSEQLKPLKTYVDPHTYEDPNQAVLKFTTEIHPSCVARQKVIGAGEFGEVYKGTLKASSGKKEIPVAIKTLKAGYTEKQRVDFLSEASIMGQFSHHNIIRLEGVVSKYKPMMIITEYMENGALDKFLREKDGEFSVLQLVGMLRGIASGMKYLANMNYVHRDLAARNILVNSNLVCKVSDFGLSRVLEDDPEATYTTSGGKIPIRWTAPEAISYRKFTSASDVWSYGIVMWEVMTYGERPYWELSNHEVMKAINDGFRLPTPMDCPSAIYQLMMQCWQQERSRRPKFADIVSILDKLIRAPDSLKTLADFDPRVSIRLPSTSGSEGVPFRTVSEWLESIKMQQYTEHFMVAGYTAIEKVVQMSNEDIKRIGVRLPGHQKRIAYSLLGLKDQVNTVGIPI

In order of rising IC50:
1. C[C@H](CCC(=O)N[C@H](CC(=O)O)Cc1c[nH]c2ccccc12)[C@H]1CC[C@H]2[C@@H]3CC[C@@H]4C[C@H](OC(N)=O)CC[C@]4(C)[C@H]3CC[C@]12C  0.8 µM
2. C[C@H](CCC(=O)N[C@H](CC(=O)O)Cc1csc2ccccc12)[C@H]1CC[C@H]2[C@@H]3CC[C@@H]4C[C@H](O)CC[C@]4(C)[C@H]3CC[C@]12C  1.8 µM
3. C[C@H](CCC(=O)N[C@H](CC(=O)O)Cc1c[nH]c2ccccc12)[C@H]1CC[C@H]2[C@@H]3CC[C@@H]4C/C(=N/O)CC[C@]4(C)[C@H]3CC[C@]12C  3.1 µM
4. C[C@H](CCC(=O)N[C@H](CC(=O)O)Cc1cccc2ccccc12)[C@H]1CC[C@H]2[C@@H]3CC[C@@H]4C[C@H](O)CC[C@]4(C)[C@H]3CC[C@]12C  3.9 µM
5. CC(C)[C@@H](CC(=O)O)NC(=O)CC[C@@H](C)[C@H]1CC[C@H]2[C@@H]3CC[C@@H]4C[C@H](O)CC[C@]4(C)[C@H]3CC[C@]12C  10 µM
6. CO/N=C1\CC[C@@]2(C)[C@H](CC[C@@H]3[C@@H]2CC[C@]2(C)[C@@H]([C@H](C)CCC(=O)N[C@H](CC(=O)O)Cc4c[nH]c5ccccc45)CC[C@@H]32)C1  13 µM
7. C[C@H](CCC(=O)N[C@H](CC(=O)O)c1ccccc1)[C@H]1CC[C@H]2[C@@H]3CC[C@@H]4C[C@H](O)CC[C@]4(C)[C@H]3CC[C@]12C  14 µM
8. C[C@H](CCC(=O)N[C@H](CC(=O)O)Cc1ccccc1)[C@H]1CC[C@H]2[C@@H]3CC[C@@H]4C[C@H](O)CC[C@]4(C)[C@H]3CC[C@]12C  18 µM
9. C[C@H](CCC(=O)N[C@H](CC(=O)O)Cc1c[nH]c2ccccc12)[C@H]1CC[C@H]2[C@@H]3CC[C@@H]4CCCC[C@]4(C)[C@H]3CC[C@]12C  28 µM
10. C[C@H](CCC(=O)NCCC(=O)O)[C@H]1CC[C@H]2[C@@H]3CC[C@@H]4C[C@H](O)CC[C@]4(C)[C@H]3CC[C@]12C  29 µM
11. C[C@H](CCC(=O)NCCS(=O)(=O)O)[C@H]1CC[C@H]2[C@@H]3CC[C@@H]4C[C@H](O)CC[C@]4(C)[C@H]3CC[C@]12C [TAUROLITHOCHOLIC ACID]  72 µM
12. C[C@H](CCC(=O)O)[C@H]1CC[C@H]2[C@@H]3CC[C@@H]4C[C@H](O)CC[C@]4(C)[C@H]3CC[C@]12C [LITHOCHOLIC ACID]  79 µM
13. CSCC[C@@H](CC(=O)O)NC(=O)CC[C@@H](C)[C@H]1CC[C@H]2[C@@H]3CC[C@@H]4C[C@H](O)CC[C@]4(C)[C@H]3CC[C@]12C  83 µM

system: not listed separately; assay: Tmax in mouse at 30 mg/kg, administered as single dose via oral gavage by HPLC-ESI-MS/MS analysis; format: ADME, organism-based; conditions: in vivo
In short: (§1)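 Male mice, fasted, groups of four; single oral gavage at 30 mg/kg in 0.5% methylcellulose (10/90 v/v). Tail-puncture blood at 5-7 time points between 15 and 1440 min, centrifuged 5000 rpm 10 min, plasma stored at -20 °C, quantified by HPLC-ESI-MS/MS. Reported as means ± SEM.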

In order of rising Tmax:
1. C[C@H](CCC(=O)N[C@H](CC(=O)O)Cc1c[nH]c2ccccc12)[C@H]1CC[C@H]2[C@@H]3CC[C@@H]4C/C(=N/O)CC[C@]4(C)[C@H]3CC[C@]12C  1 h
2. C[C@H](CCC(=O)N[C@H](CC(=O)O)Cc1c[nH]c2ccccc12)[C@H]1CC[C@H]2[C@@H]3CC[C@@H]4C[C@H](OC(N)=O)CC[C@]4(C)[C@H]3CC[C@]12C  1 h

system: not listed separately; assay: Cmax in mouse at 30 mg/kg, administered as single dose via oral gavage by HPLC-ESI-MS/MS analysis; format: ADME, organism-based; set-up: dose 30 mg/kg, route oral; conditions: in vivo; in short: as §1

In order of falling Cmax:
1. C[C@H](CCC(=O)N[C@H](CC(=O)O)Cc1c[nH]c2ccccc12)[C@H]1CC[C@H]2[C@@H]3CC[C@@H]4C[C@H](OC(N)=O)CC[C@]4(C)[C@H]3CC[C@]12C  870 nM
2. C[C@H](CCC(=O)N[C@H](CC(=O)O)Cc1c[nH]c2ccccc12)[C@H]1CC[C@H]2[C@@H]3CC[C@@H]4C/C(=N/O)CC[C@]4(C)[C@H]3CC[C@]12C  400 nM
3. C[C@H](CCC(=O)N[C@H](CC(=O)O)Cc1c[nH]c2ccccc12)[C@H]1CC[C@H]2[C@@H]3CC[C@@H]4C[C@H](O)CC[C@]4(C)[C@H]3CC[C@]12C  10 nM

system: Liver; assay: Drug level in mouse liver microsomes treated with (S)-3-((S)-4-((5R,8R,9S,10S,13R,14S,17R)-3-hydroxy-10,13-dimethylhexadecahydro-1H-cyclopenta[a]phenanthren-17-yl)pentanamido)-4-(1H-indol-3-yl)butanoic acid by HPLC-ESI-MS/MS analysis; conditions: not given

In the case of `C[C@H](CCC(=O)N[C@H](CC(=O)O)Cc1c[nH]c2ccccc12)[C@H]1CC[C@H]2[C@@H]3CC[C@@H]4CC(=O)CC[C@]4(C)[C@H]3CC[C@]12C`, the Drug metabolism is reported as “Metabolite_Detected”.

system: not listed separately; assay: Stability in mouse plasma assessed as compound remaining at 1 uM after 24 hrs by HPLC-ESI-MS/MS analysis; format: ADME, cell-free; conditions: read-out: Stability
In short: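 Mouse plasma diluted to 80% (v/v) with 100 mM PBS pH 7.4. Compound added at 1 μM final with 1% v/v DMSO, held at 37 °C. Aliquots taken at intervals, quenched with two volumes MeCN, centrifuged 9,000 g 10 min at 4 °C. Percent remaining measured by HPLC-ESI-MS/MS.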

In order of rising remaining at 24 h, 1 µM:
1. C[C@H](CCC(=O)N[C@H](CC(=O)O)Cc1c[nH]c2ccccc12)[C@H]1CC[C@H]2[C@@H]3CC[C@@H]4C/C(=N/O)CC[C@]4(C)[C@H]3CC[C@]12C  93.7%
2. C[C@H](CCC(=O)N[C@H](CC(=O)O)Cc1c[nH]c2ccccc12)[C@H]1CC[C@H]2[C@@H]3CC[C@@H]4C[C@H](OC(N)=O)CC[C@]4(C)[C@H]3CC[C@]12C  98.2%

molecular target: Ephrin type-A receptor 2 (Mus musculus) (UniProt Q03145); assay: Displacement of biotinylated ephrin-A1-Fc from recombinant mouse EphA2 receptor up to 100 uM preincubated for 1 hr followed by biotinylated ephrin-A1-Fc addition measured after 4 hrs by ELISA method; conditions: not given
In short: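 EphA2-Fc (1 µg mL⁻¹ in PBS pH 7.4) was coated overnight at 4 °C, then blocked with PBS + 0.5% BSA for 1 h at 37 °C. Compounds in 1% DMSO were added for 1 h at 37 °C. Biotinylated ephrin-A1-Fc was then added at its K_D for 4 h at 37 °C. Detection used streptavidin-HRP (20 min, RT), TMB/H₂O₂, HCl stop and A450. IC₅₀ came from one-site competition nonlinear regression; mean of ≥3 independent experiments.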

Sequence of Ephrin type-A receptor 2 (Mus musculus) (Q03145 whole entry): as above

With `C[C@H](CCC(=O)N[C@@H](CCc1ccccc1)CC(=O)O)[C@H]1CC[C@H]2[C@@H]3CC[C@@H]4C[C@H](O)CC[C@]4(C)[C@H]3CC[C@]12C` the inhibition was “inactive”.
With `C[C@H](CCC(=O)NCCCCC(=O)O)[C@H]1CC[C@H]2[C@@H]3CC[C@@H]4C[C@H](O)CC[C@]4(C)[C@H]3CC[C@]12C` the inhibition was “inactive”.
In the case of `CC(C)C[C@@H](CC(=O)O)NC(=O)CC[C@@H](C)[C@H]1CC[C@H]2[C@@H]3CC[C@@H]4C[C@H](O)CC[C@]4(C)[C@H]3CC[C@]12C`, the inhibition is reported as “inactive”.
For `COC(=O)CCNC(=O)CC[C@@H](C)[C@H]1CC[C@H]2[C@@H]3CC[C@@H]4C[C@H](O)CC[C@]4(C)[C@H]3CC[C@]12C`, the inhibition was “inactive”.
With `C[C@H](CCC(=O)NCCCC(=O)O)[C@H]1CC[C@H]2[C@@H]3CC[C@@H]4C[C@H](O)CC[C@]4(C)[C@H]3CC[C@]12C` the inhibition was “inactive”.

system: Plasma; assay: Drug uptake in mouse plasma at 30 mg/kg, administered as single dose via oral gavage after 120 min by HPLC-ESI-MS/MS analysis; conditions: in vivo

With `C[C@H](CCC(=O)N[C@H](CC(=O)O)Cc1c[nH]c2ccccc12)[C@H]1CC[C@H]2[C@@H]3CC[C@@H]4C[C@H](O)CC[C@]4(C)[C@H]3CC[C@]12C` the Drug uptake was “Active”.

system: Plasma; assay: Drug uptake in mouse plasma at 30 mg/kg, administered as single dose via oral gavage after 24 hrs by HPLC-ESI-MS/MS analysis; format: ADME, organism-based; conditions: in vivo
In short: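 Male mice (fasted, four per group) received a single esophageal gavage of 30 mg/kg in 0.5% methylcellulose. Tail-puncture blood was taken at 5–7 time points between 15 and 1440 min. Plasma was separated by centrifugation (5000 rpm, 10 min), stored at –20 °C and quantified by HPLC-ESI-MS/MS. Data are means ± SEM.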

For `C[C@H](CCC(=O)N[C@H](CC(=O)O)Cc1c[nH]c2ccccc12)[C@H]1CC[C@H]2[C@@H]3CC[C@@H]4C[C@H](OC(N)=O)CC[C@]4(C)[C@H]3CC[C@]12C`, the Drug uptake was “Active”.
